Article PMC6004563 (ACS Medicinal Chemistry Letters, 2018)

Tests used:
[1] = target: Dicer-mediated pre-let-7d maturation (Homo sapiens, UniProt Q9UPY3); assay: Selectivity: Dicer-mediated pre-let-7d maturation; assay type: biochemical; conditions: compound at 100 µM
[2] = target: T1, pre-let-7d−Lin28 interaction (Mus musculus, UniProt Q8K3Y3); assay: electrophoretic mobility shift assay; assay type: binding, murine; conditions: pre-let-7d with Lin28, dose response
T1 sequence (Q8K3Y3 2-209): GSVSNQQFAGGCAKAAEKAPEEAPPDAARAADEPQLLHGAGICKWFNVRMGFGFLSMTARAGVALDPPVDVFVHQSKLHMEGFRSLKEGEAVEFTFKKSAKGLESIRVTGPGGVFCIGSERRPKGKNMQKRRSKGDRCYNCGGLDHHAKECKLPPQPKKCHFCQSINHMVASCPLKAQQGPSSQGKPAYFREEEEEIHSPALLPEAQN

[3] = target: eIF4E−4E-BP1 protein-protein interaction (Homo sapiens, UniProt P06730); assay: Selectivity: cat-ELCCA of the eIF4E−4E-BP1 protein-protein interaction; assay type: binding; conditions: compound at 100 µM
biotinylated pre-let-7d = assay: SPR binding to biotinylated pre-let-7d; conditions: 100, 50, 25, 12.5 and 6.25 µM
[4] = target: T2, pre-let-7d–Lin28A interaction (Mus musculus, UniProt Q8K3Y3); assay: cat-ELCCA of the pre-let-7d–Lin28A interaction; assay type: binding, murine
T2 sequence (Q8K3Y3 2-209): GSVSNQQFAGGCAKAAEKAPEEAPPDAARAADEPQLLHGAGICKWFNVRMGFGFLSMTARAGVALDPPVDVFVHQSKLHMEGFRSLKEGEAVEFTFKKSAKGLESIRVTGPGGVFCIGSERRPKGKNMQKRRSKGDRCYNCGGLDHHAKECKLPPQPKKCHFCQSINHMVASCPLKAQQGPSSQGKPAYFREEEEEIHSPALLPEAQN
Method in brief: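 Murine Lin28A, expressed as an N-terminal HaloTag fusion and biotin-labelled, was immobilised in streptavidin-coated wells. Wells were then incubated with pre-let-7d bearing a 5′-trans-cyclooctene click handle. Bound RNA was detected by click reaction with methyltetrazine-labelled HRP, then HRP substrate, with chemiluminescence as read-out. Washing steps were included.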

[5] = target: T3, HaloTag-mLin28A (biotinylated) (Mus musculus, UniProt Q8K3Y3 1-209); assay: cat-ELCCA
T3 sequence: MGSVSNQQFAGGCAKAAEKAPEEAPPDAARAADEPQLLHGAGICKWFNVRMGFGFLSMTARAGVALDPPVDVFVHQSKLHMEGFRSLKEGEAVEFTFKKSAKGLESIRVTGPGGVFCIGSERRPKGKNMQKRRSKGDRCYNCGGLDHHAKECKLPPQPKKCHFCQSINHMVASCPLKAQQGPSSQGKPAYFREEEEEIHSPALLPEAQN

Chain of eIF4E−4E-BP1 protein-protein interaction (P06730 whole entry): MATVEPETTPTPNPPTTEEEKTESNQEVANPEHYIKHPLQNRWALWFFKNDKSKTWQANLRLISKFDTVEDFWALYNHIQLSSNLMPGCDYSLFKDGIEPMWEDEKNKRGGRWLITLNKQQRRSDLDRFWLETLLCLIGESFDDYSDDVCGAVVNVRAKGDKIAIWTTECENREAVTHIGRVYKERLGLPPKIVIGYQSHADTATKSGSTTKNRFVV
Chain of Dicer-mediated pre-let-7d maturation (Q9UPY3 whole entry): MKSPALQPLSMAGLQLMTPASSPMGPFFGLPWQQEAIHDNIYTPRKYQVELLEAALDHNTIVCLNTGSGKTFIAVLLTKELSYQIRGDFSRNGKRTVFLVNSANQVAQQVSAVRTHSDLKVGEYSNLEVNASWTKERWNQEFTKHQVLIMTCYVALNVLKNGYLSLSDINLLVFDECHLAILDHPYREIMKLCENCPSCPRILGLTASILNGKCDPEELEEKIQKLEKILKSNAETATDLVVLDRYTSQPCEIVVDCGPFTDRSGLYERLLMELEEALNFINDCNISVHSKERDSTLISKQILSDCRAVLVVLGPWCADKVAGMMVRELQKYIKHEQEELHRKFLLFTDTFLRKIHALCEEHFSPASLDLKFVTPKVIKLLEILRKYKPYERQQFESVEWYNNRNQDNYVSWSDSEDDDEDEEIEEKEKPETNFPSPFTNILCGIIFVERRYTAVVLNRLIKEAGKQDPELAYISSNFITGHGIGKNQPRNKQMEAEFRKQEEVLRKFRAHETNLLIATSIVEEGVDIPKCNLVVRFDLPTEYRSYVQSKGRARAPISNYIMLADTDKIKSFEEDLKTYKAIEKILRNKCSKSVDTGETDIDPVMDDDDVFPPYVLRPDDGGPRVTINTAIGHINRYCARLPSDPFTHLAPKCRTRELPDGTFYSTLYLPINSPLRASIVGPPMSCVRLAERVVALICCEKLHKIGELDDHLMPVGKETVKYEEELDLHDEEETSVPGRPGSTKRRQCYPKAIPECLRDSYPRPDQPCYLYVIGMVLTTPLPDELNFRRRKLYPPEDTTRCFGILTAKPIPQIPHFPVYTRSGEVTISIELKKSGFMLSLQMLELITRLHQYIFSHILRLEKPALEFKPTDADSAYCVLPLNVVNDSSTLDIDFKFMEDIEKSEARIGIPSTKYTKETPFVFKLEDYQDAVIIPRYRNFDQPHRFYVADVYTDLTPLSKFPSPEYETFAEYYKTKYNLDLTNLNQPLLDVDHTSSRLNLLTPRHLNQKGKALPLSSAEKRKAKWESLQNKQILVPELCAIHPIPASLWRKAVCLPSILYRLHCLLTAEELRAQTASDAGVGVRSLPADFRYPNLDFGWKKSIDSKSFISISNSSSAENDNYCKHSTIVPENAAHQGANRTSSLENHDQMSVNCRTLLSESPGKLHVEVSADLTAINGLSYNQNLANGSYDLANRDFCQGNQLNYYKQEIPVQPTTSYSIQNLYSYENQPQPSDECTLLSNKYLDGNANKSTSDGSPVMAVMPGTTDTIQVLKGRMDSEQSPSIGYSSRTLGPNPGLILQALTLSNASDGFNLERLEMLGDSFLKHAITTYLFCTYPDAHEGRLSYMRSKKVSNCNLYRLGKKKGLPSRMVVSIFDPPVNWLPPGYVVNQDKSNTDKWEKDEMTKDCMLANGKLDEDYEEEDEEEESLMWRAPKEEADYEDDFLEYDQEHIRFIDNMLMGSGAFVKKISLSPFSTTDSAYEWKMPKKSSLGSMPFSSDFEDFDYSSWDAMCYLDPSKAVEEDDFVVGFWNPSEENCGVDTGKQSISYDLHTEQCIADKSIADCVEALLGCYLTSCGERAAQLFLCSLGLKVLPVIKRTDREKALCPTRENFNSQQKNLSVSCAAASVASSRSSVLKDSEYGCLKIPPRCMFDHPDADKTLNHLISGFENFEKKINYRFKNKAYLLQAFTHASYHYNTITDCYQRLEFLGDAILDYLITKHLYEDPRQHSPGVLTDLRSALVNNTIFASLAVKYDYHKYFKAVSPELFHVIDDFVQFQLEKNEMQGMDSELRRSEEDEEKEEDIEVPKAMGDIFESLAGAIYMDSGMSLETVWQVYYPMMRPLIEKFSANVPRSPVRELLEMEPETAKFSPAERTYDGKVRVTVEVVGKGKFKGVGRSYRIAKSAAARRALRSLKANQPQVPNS

Molecule: Cc1ccc(S(=O)(=O)Nc2ccc(F)cc2NS(=O)(=O)c2ccc(C)cc2)cc1 [CCG-233094]
- inhibition of Dicer-mediated pre-let-7d maturation [1]: insignificant inhibition
- activity in EMSA [2]: concentration-responsive activity
- inhibition of cat-ELCCA-based PPI assay [3]: insignificant inhibition
- binding to pre-let-7d (SPR) (biotinylated pre-let-7d): not pre-let-7d

Molecule: Nc1ccccc1NS(=O)(=O)c1ccccc1 [Compound 3]
- activity (inhibition of pre-let-7d–Lin28A) [4]: inactive

Molecule: O=C(Nc1ccccc1NC(=O)c1ccccc1)c1ccccc1 [Compound 6]
- activity (inhibition of pre-let-7d–Lin28A) [4]: inactive

Molecule: O=S(=O)(Nc1cccc(NS(=O)(=O)c2ccccc2)c1)c1ccccc1 [Compound 4, N,N′-(1,3-phenylene)dibenzenesulfonamide]
- activity (inhibition of pre-let-7d–Lin28A) [4]: inactive

Molecule: O=S(=O)(c1ccccc1)N1CCN(S(=O)(=O)c2ccccc2)c2ccccc21 [Compound 5]
- activity (inhibition of pre-let-7d–Lin28A) [4]: inactive

Molecule: Cc1ccc(S(=O)(=O)Nc2ccc(C)cc2NS(=O)(=O)c2cccc(C(F)(F)F)c2)cc1 [CCG-234459]
- inhibition of Dicer-mediated pre-let-7d maturation [1]: insignificant inhibition
- activity in EMSA [2]: concentration-responsive activity
- inhibition of cat-ELCCA-based PPI assay [3]: insignificant inhibition
- binding to pre-let-7d (SPR) (biotinylated pre-let-7d): not pre-let-7d

B1: 5'-TCO-pre-let-7d (structured_RNA)
RNA: AGAGGUAGUAGGUUGCAUAGUUUUAGGGCAGGGAUUUUGCCCACAAGGAGGUAACUAUACGACCUGCUGCCUUUCU
modifications: 5'-phosphate pentylamine (N5) linked to TCO-PEG4
- Kd [5]: 106 nM
